# Measurements from different studies.
# Lines come from different studies, so protocols differ.
# BRAF V600E: Serine/threonine-protein kinase B-raf (BRAF, Homo sapiens, UniProt P15056, V600E)
# BRAF: Serine/threonine-protein kinase B-raf (BRAF, Homo sapiens, UniProt P15056)
SMILES,target,observed,action,method,concentration,endpoint,result
CNC(=O)c1ccc(Nc2ncc(C(F)(F)F)c(NCc3nccnc3N(C)S(C)(=O)=O)n2)cc1,BRAF V600E,cell-free assay,,competition with immobilised ligand,0.1 µM,remaining binding,100%
Cc1ccc(C(CS(=O)(=O)c2ccccc2)=NNC2=NC(=O)C(=NNc3ccc([N+](=O)[O-])cc3)S2)cc1,BRAF V600E,enzyme activity,inhibitor,ATP luminescence,10 nM,inhibition,31%
CCOCCn1cc(C(=O)Nc2ccc(-n3nc(-c4cccnc4)cc3C(F)(F)F)cn2)ccc1=O,BRAF V600E,cell-free assay,,competition with immobilised ligand,1 µM,remaining binding,97%
NC(=S)NN=C(CS(=O)(=O)c1ccccc1)c1ccc(F)cc1,BRAF V600E,enzyme activity,inhibitor,ATP luminescence,0.1 µM,inhibition,51%
COc1cc(Nc2c(C#N)cnc3cc(OCCCN4CCN(C)CC4)c(OC)cc23)c(Cl)cc1Cl,BRAF,cell-free assay,,,0.5 µM,remaining signal,91.7%
Cc1ccc(C(=O)Nc2ccc(CN3CCN(C)CC3)c(C(F)(F)F)c2)cc1C#Cc1cnc2cccnn12,BRAF,cell-free assay,,,23.5 nM,remaining signal,15%
CC(C)(C)c1nc2c(s1)c1nc(N)ncc1c1ccc(NS(=O)(=O)c3c(F)cccc3F)c(F)c12,BRAF V600E,enzyme activity,inhibitor,radiometric,1 µM,remaining activity,27%
Cc1sc(C(=O)NC2COC2)cc1-n1cc(NC(=O)Nc2c(F)cccc2Cl)cn1,BRAF,enzyme activity,inhibitor,,10 µM,remaining activity,105%
Cc1ccc(C(CS(=O)(=O)c2ccccc2)=NNC2=NC(=O)C(=NNc3ccc(Cl)cc3)S2)cc1,BRAF V600E,enzyme activity,inhibitor,ATP luminescence,1 µM,inhibition,61%
O=C(NS(=O)(=O)c1ccc(NCC2CCOCC2)c([N+](=O)[O-])c1)c1ccc(N2CCN(Cc3ccc(C(F)(F)F)cc3-c3ccc(Cl)cc3)CC2)cc1Oc1cnc2[nH]ccc2c1,BRAF V600E,cell-free assay,,competition with immobilised ligand,1 µM,remaining binding,83%
N[C@@H]1CCN(c2nccc(-c3cnn4ncccc34)n2)C1,BRAF V600E,binding,,,1 µM,remaining binding,97%
CC(C)(C)c1nc(-c2cccc(NS(=O)(=O)c3c(F)cccc3F)c2F)c(-c2ccnc(N)n2)s1,BRAF,enzyme activity,inhibitor,radiometric,1 µM,activity vs control,5%
CN(C)C1CCN(CC#Cc2nn(C3CCCC3)c3nc(NCc4ccccc4)ncc23)C1 (stereo not shown),BRAF,enzyme activity,inhibitor,FRET,0.1 µM,inhibition,-3%
Cc1ccc(C(=O)NCc2ccsc2)cc1C#Cc1cn(C(C)C)c2ncnc(N)c12,BRAF V600E,enzyme activity,inhibitor,,1 µM,activity vs control,9%
CN(c1nccc(-c2cnn3ncccc23)n1)C1CC1,BRAF,binding,,,1 µM,remaining binding,100%
N#CCCc1ccc2c(c1)-c1[nH]c3ccc([N+](=O)[O-])cc3c1CC(=O)N2,BRAF,cell-free assay,,,0.5 µM,remaining signal,99.3%
Cc1c(NC(=O)c2cc(C(N)=O)nc3cc(F)ccc23)c(C(F)(F)F)nn1Cc1ccc(C(C)(C)C)cc1,BRAF V600E,cell-free assay,,competition with immobilised ligand,1 µM,remaining binding,98%
Cc1ccc(C(CS(=O)(=O)c2ccccc2)=NNc2nc(-c3ccc(OCCCCOc4ccc(-c5csc(NN=C(CS(=O)(=O)c6ccccc6)c6ccc(C)cc6)n5)cc4)cc3)cs2)cc1,BRAF V600E,enzyme activity,inhibitor,ATP luminescence,1 µM,inhibition,84%
COc1ccc2c(c1)O[C@H](c1ccc(OC)c(OC)c1)C[C@@H]2NC(=O)C1(c2ccc3c(c2)OC(F)(F)O3)CC1,BRAF V600E,cell-free assay,,competition with immobilised ligand,1 µM,remaining binding,93%
Cc1cnn2ncc(-c3ccnc(N(C)C)n3)c2c1,BRAF V600E,binding,,,1 µM,remaining binding,91%
Cc1nc(C2CCN(C(=O)c3ccc(OC(F)(F)F)cc3N)CC2)c2ncc(N3CCN(C)CC3)cc2n1,BRAF,cell-free assay,,competition with immobilised ligand,1 µM,remaining binding,100%
Cc1cc(NC(=O)c2cccc3cc(-c4cccc5[nH]nc(N)c45)ccc23)ccc1F,BRAF V600E,enzyme activity,inhibitor,,0.1 µM,activity vs control,100%
Nc1ncnc2occ(-c3ccc(NC(=O)Nc4cc(C(F)(F)F)ccc4F)cc3)c12,BRAF,cell-free assay,,,20 µM,remaining signal,0.8%
C[C@@H]1CCN(C(=O)CC#N)C[C@@H]1N(C)c1ncnc2[nH]ccc12,BRAF,cell-free assay,,,0.5 µM,remaining signal,93.7%
Cn1nc(C(=O)NCc2ccc(C(=O)O)cc2)cc1-c1ccc2[nH]ccc2c1,BRAF,cell-free assay,,competition with immobilised ligand,0.1 µM,remaining binding,74%
COc1ccc(-c2csc(NN=C(CS(=O)(=O)c3ccccc3)c3ccc(F)cc3)n2)cc1,BRAF V600E,enzyme activity,inhibitor,ATP luminescence,1 µM,inhibition,72%
Cc1nc(N2CC[C@@H](O)C2)ncc1-c1cc(C(F)(F)F)cc2[nH]ncc12,BRAF,cell-free assay,,competition with immobilised ligand,1 µM,remaining binding,73%
O=C(Nc1cnn(-c2csc(C(=O)NC3COC3)c2)c1)Nc1c(F)cccc1Cl,BRAF,enzyme activity,inhibitor,,5 µM,remaining activity,99.9%
